E-selectin induc = E-selectin induction on HUVECs. P16581. HUVEC E-selectin immunofluorescence imaging; normalized: neutral wells 0, TNF-alpha wells 100. activation, % at 7.58 µM. actives 0.37% (n = 260,000);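 active = mean E-selectin-positive cell signal at least 10% of the positive control, reached in at least 60% of replicates, without over 20% cell loss; inconclusive = no rule given, readout overlaps actives, possibly toxicity-flagged; inactive = the rest, including those meeting only one limit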
Target sequence (P16581 whole entry, looked up): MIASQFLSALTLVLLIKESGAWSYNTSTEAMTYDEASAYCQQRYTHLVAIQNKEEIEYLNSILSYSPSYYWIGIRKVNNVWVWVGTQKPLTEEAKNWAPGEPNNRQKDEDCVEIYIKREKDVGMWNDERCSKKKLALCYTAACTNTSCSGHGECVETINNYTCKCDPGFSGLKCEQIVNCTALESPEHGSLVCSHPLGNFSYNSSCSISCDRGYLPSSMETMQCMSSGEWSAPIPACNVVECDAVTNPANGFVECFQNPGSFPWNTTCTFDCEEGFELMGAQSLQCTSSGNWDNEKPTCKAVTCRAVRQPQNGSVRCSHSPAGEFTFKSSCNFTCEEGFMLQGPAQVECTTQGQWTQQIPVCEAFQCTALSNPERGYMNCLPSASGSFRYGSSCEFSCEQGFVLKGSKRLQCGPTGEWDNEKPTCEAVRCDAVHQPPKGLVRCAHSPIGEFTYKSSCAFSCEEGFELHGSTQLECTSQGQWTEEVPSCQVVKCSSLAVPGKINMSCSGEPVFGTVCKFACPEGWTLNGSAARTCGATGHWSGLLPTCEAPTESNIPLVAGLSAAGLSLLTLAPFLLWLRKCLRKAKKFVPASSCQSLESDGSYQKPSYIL
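assay system = HUVEC, human umbilical vein endothelial cells | input = 3,000 HUVEC seeded per well | medium = EGM-2 growth medium on 0.1% gelatin-coated wells | dosing = one compound dose added by pin transfer | signal = immunofluorescence imaging | read-out basis = % PE-positive cells | control set = TNF-alpha, DMSO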
PglD inh = blocks C. jejuni PglD acetyltransferase activity; purified PglD enzyme, DTNB colorimetric CoA detection; actives 0.098% (n = 360,000); inhibition, % at 12.5 µM; in the data active = inhibition above about 16%, passing the limit was not always enough; inconclusive = no clear call, values can overlap the other calls
rRNA inh HTS = selective bacterial rRNA inhibition in E. coli | GFP signal change (wild-type ribosome), % (no concentration beside the values) | actives 1.6% (n = 350,000) | E. coli WT GFP vs humanized-ribosome RFP mutants, fluorescence, 24 h; hits give low values; DMSO median 0, no signal -100 | AID 720706;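 active = significant combined selectivity score with lowered wild-type GFP, culture density cut under 30%, mutant RFP and density less affected; inactive = any of these conditions unmet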
RAD52 anneal inh = RAD52 (human) annealing inhibition; P43351; recombinant RAD52 DNA annealing, FRET fluorescence; inhibition, % at 18.7 µM; actives 0.46% (n = 360,000);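 active = every replicate showing at least 50% inhibition; inconclusive = mean inhibition at least 50% but not in every replicate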
XiGFP reactiv = reactivates the inactive X chromosome in mouse fibroblasts | XiGFP mouse fibroblasts, % GFP-positive cells imaging, 3 d; cells co-treated with 5-aza-dC sensitizer; scaled so ellipticine positive control = 100% | activation, % at 7.58 µM | actives 0.055% (n = 360,000);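 active = mean normalized replicate activation at least 10% and every replicate at or above 10%; inconclusive = only one of the two criteria met; inactive = mean below 10% and not all replicates reach 10%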;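 also: 0% = median of on-plate neutral control wells and 100% = ellipticine 6 µM median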
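System: 68-5-11 XiGFP fibroblast line | Buffer or medium: DMEM containing 5-aza-dC | Compound: Single point | Times: Compounds 3 days, fix/stain 15 min at room temperature | Benchmarks: Positive control ellipticine, 6 µM final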
RAD54 inh = blocks human RAD54 Holliday junction branch migration. Q92698. inhibition, % at 10.4 µM. FAM/BHQ fluorescence. actives 0.14% (n = 360,000);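 active = mean normalized replicate activity at least 40 and at least half of replicates scoring 40 or more; inconclusive = only one of the two criteria met; inactive = mean below 40 and under half of replicates reaching 40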;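 also: 0% = median of neutral control wells and 100% = median of positive control wells; inhibitors cause a drop in the FAM fluorescence signal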
AID977621 = growth inhibition of wild-type GFP E. coli, dose response, H69 mutant RFP, cherry-pick; shares compounds with rRNA inh HTS; E. coli wild-type GFP strain growth, fluorescence, 24 h; activity change, negative = inhibition at 50 µM; 1,900 tested, under 10 active; AID 977621;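 active = Wild-type ribosome reporter drop at least double the humanized mutant ribosome reporter drop, growth loss under a set limit; inconclusive = no clear call, values can overlap the other calls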;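 also: wild-type GFP and H69 mutant RFP strains grown together 50/50 in each well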
AID977628 = growth of wild-type and h24-humanized E. coli strains – h24 mutant RFP vs wild-type GFP, cherry-pick, dose response | activity change, negative = inhibition at 50 µM | shares compounds with rRNA inh HTS | 1,900 tested, under 10 active | E. coli WT GFP strain growth, fluorescence, 24 h;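 active = compound lowering the normal-ribosome reporter at least twice as much as the humanized-ribosome reporter, growth loss under a set limit; inconclusive = no clear call, values can overlap the other calls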;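 also: wild-type GFP and h24 humanized RFP strains co-cultured 1 to 1 per well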
* = called active by the depositor; ? = inconclusive; . = no result shown. Only some compounds are listed: those with a hit (about 2% of all), similar ones and a draw of the others.

SMILES	E-selectin induc	PglD inh	rRNA inh HTS	RAD52 anneal inh	XiGFP reactiv	RAD54 inh	AID977621	AID977628
CO/N=C/C(=N\Nc1ccc(OC)cc1)C(=O)c1ccc(OC)cc1	.	-8	.	.	.	2	.	.
CN1C(=O)c2cc(NC(=O)Cc3cccs3)ccc2OC[C@H]2O[C@@H](CC(=O)NCCc3ccncc3)CC[C@H]21	0	-1	4	14	0	5	.	.
C/C=C/c1ccc2c(c1)[C@H]1[C@H](CCN1C(=O)c1ccc(F)cc1)[C@H](CO)N2	-1	.	10	-17	0	.	.	.
CCN(CC)CCN(C(=O)c1ccc2c(c1)CCCC2)c1nc2ccc(F)cc2s1	.	.	-23*	-17	0	.	-13	.
C[C@H]1CN([C@@H](C)CO)C(=O)CCCn2cc(nn2)CO[C@H]1CN(C)Cc1cccc(C(F)(F)F)c1	0	2	-2	0	0	2	.	.
COc1ccccc1C(=O)Nc1cccc2cccnc12	.	-1	-30*	-21	0	5	-8.4	.
Cc1cc(F)ccc1-c1cc(C(=O)NCC2CCCCC2)[nH]n1	1	5	-36*	2	0	0	.	?
Cc1nn(CC(=O)OCCOc2ccc(Br)cc2)c(C)c1[N+](=O)[O-]	0	.	-25*	-19	0	.	-12	?
Cc1noc(C)c1S(=O)(=O)Nc1ccc2c(c1)C(=O)N([C@H](C)CO)C[C@@H](C)[C@H](CN(C)C(=O)Nc1ccc(F)cc1)OCCCC[C@@H](C)O2	0	-2	0	1	0	-3	.	.
CCCOC(=O)c1ccc(Oc2c(-c3ccc(O)cc3O)n[nH]c2C)cc1	.	6	.	.	.	-11	.	.
CN(C)CC(=O)N[C@@H]1CC[C@@H](CCn2cc(C3CCCCC3)nn2)O[C@@H]1CO	0	0	-2	0	0	16	.	.
COc1ccc(OC(C)C(=O)Nc2cccc(F)c2)cc1 (stereo unspecified)	.	.	-23*	-8	0	.	-1.8	?

Screening data: PubChem, Broad Institute
